# Assay results: ChEMBL document CHEMBL1955718, “Discovery of new orally effective analgesic and anti-inflammatory hybrid furoxanyl N-acylhydrazone derivatives” (Bioorg Med Chem, 2012)
# Active and inactive are the calls of the source.
# Experiments:
# HT-29 [1] = assay: Inhibition of TNFalpha-induced NF-kappaB activation expressed in human HT-29 cells coexpressing hrGFP at 100 uM after 24 hrs by propidium iodide staining-based flow cytometric analysis relative to control; type: cell-based
# Summary of the method: (§1)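 HT-29 cells stably expressing NF-κB-driven hrGFP given compound (DMSO <0.5%) for 2 h at the maximum non-cytotoxic concentration, then TNF-α at 3 ng/mL final for 18–24 h. Cells trypsinised and stained with propidium iodide; 5000 events gated on FSC/SSC. The %GFP-positive among PI-excluding live cells is normalised to TNF-α/DMSO control, ± SD.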
# [2] = Cytotoxicity against human HT-29 cells expressing NF-kappaB-hrGFP assessed as highest non-cytotoxic dose for 100% cell survival after 24 hrs by MTT assay; type: cell-based; settings: read-out: Activity
# Summary of the method: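 HT-29 cells stably carrying pNF-κB-hrGFP, seeded at 0.5 × 10^6/mL in DMEM with 10% FBS, grown 24 h at 37 °C, 5% CO2. Compounds added in DMSO (<0.5% v/v final) at 12.5–400 µM for 24 h. Viability by MTT reduction (2 h), formazan dissolved in DMSO/glycine buffer, read at 560 nm.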
# [3] = Cytotoxicity against mouse […] cells after 48 hrs by MTT assay; type: cell-based
# Summary of the method: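 J774 macrophages in DMEM (4 mM L-glutamine, 10% heat-inactivated FBS) were seeded at 1 × 10^5 cells/well and grown for 48 h at 37 °C, 5% CO2. They were then exposed to compounds at 25–400 µM for 48 h. MTT (0.1 mg/mL final) was added for 3 h, formazan was dissolved in DMSO/glycine buffer pH 10.5, and absorbance was read at 560 nm to give an IC50.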
# HT-29 [4] = assay: Pro-inflammatory activity in NFkappaB-GFP transfected human HT-29 cells at 25 to 400 uM after 24 hrs by propidium iodide staining-based flow cytometric analysis; type: ADME, cell-based; settings: ht-29, 24 h
# Summary of the method: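 Reporter HT-29-NF-κB-hrGFP cells given compound alone, without TNF-α, for 18–24 h at 37 °C after the same 2 h pre-incubation. GFP-positive live (propidium iodide-excluding) cells counted by flow cytometry; IL-8 in supernatant measured by bead-based flow cytometry.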
# Glycine max = assay: Inhibition of soybean lipoxygenase using arachidonic acid as substrate at 50 uM
# Summary of the method: (§2)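 Soybean 15-lipoxygenase kit assay, arachidonic acid substrate, H2O2 as lipoxygenating agent in 0.1 M Tris-HCl pH 7.4. Single-point screen at 50 µM. IC50 found by varying concentration over 10–100 µM. Quercetin at 4 µM as positive control; duplicate means; Student t-test.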
# [5] = Solubility of the compound in soybean lipoxygenase assay buffer at pH 7.4 at >50 uM; type: physicochemical
# HT-29 [6] = assay: Inhibition of TNF-alpha-induced NFkappaB activation expressed in human HT-29 cells coexpressing hrGFP at 50 uM after 24 hrs by propidium iodide staining-based flow cytometric analysis relative to control; type: cell-based; summary of the method: as §1
# HT-29 [7] = assay: Inhibition of NF-kappaB activation expressed in human HT-29 cells assessed as inhibition of TNFalpha-stimulated IL8 release at 50 uM after 24 hrs by flow cytometric analysis relative to control; type: cell-based
# Summary of the method: (§3)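 Reporter HT-29-NF-κB-hrGFP cells pretreated 2 h with compound (DMSO <0.5%) at the highest concentration with 100% survival, then stimulated with TNF-α (3 ng/mL final) for 18–24 h at 37 °C. IL-8 in clarified supernatant measured by flow cytometric bead assay (500 events). Expressed as % of TNF-α/DMSO control ± SD; thalidomide as reference.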
# Mus musculus [8] = assay: Analgesic activity in albino mouse assessed as inhibition of acetic acid-induced abdominal constriction at 100 umol/kg, po administered 1 hr before acetic acid challenge measured after 30 mins relative to control; type: functional; settings: Abdomen
# Summary of the method: (§4)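 Albino mice of both sexes (18–23 g) were dosed orally as a suspension in 5% arabic gum in saline, with vehicle controls. After 1 h they received 0.6% acetic acid ip (0.1 mL/10 g). Constrictions were counted for 20 min starting 10 min after injection. Data are % inhibition vs vehicle, mean ± SEM, Student t-test.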
# Rattus norvegicus [9] = assay: Antiinflammatory activity in albino rat assessed as inhibition of carrageenan-induced paw edema at 100 umol/kg, po administered 1 hr before carrageenan challenge measured after 3 hrs by plethysmometric analysis relative to control; type: functional
# Summary of the method: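 Albino rats of both sexes (150–200 g) were dosed orally as a suspension in 1% Tween 80 in saline, with vehicle controls. After 1 h, 0.1 mL 1% carrageenan or saline was injected subplantar. Paw volume was read by glass plethysmometer at 3 h. Edema = carrageenan-paw minus saline-paw volume; % inhibition vs vehicle; Student t-test.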
# [10] = Induction of NO release in 0.1 M Tris-HCl and 0.1 mM DTPA at pH 7.4 measured for 20 mins in presence of cysteine; type: physicochemical; settings: buffer, pH 7.4, 20 min
# Summary of the method: (§5)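 Electrochemical NO detection with an ISO-NOP sensor. Compounds in DMSO added to 0.1 M Tris-HCl, 0.1 mM DTPA at pH 7.4 or 8.3. Cysteine (300 or 100 µM) added and NO recorded for 20 min at 25 or 37 °C; compound:Cys ratio 1:1 at 25 °C, with 3:1 and 37 °C runs also made.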
# [11] = Induction of NO release in 0.1 M Tris-HCl and 0.1 mM DTPA at pH 8.3 measured for 20 mins in presence of cysteine; type: physicochemical; settings: buffer, pH 8.3, 20 min; summary of the method: as §5
# Rattus norvegicus [12] = assay: Antihyperalgesic activity against carrageenan-induced thermal hyperalgesia in Wistar rat assessed as latency of withdrawal response at 100 umol/kg, po administered 1 hr before carrageenan challenge measured after 30 to 240 mins by hot plate test; type: functional, organism-based
# Summary of the method: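 Wistar rats of both sexes (150–200 g) dosed orally at 100 µmol/kg as suspension in 5% arabic gum in saline, vehicle controls. After 1 h, 1% carrageenan (1 mg/paw) or saline injected subplantar. Left hind paw withdrawal latency on hot plate at 51 ± 0.1 °C read at 0–240 min, 20 s cut-off. Δ latency = time-0 latency minus later latency; mean ± SEM, n = 8–10; Student t-test.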
# HT-29 [13] = assay: Inhibition of NF-kappaB activation expressed in human HT-29 cells assessed as inhibition of TNFalpha-stimulated IL8 release at 100 uM after 24 hrs by flow cytometric analysis relative to control; type: cell-based; summary of the method: as §3
# Mus musculus [14] = assay: Analgesic activity in albino mouse assessed as inhibition of acetic acid-induced abdominal constriction at 100 umol/kg, po administered 1 hr before acetic acid challenge measured after 60 mins relative to control; type: functional; settings: Abdomen; summary of the method: as §4
# [15] = biological target: T1, Prostaglandin G/H synthase 1 (Ovis aries) (UniProt P05979); settings: 0.1 uM
# T1 sequence (whole entry): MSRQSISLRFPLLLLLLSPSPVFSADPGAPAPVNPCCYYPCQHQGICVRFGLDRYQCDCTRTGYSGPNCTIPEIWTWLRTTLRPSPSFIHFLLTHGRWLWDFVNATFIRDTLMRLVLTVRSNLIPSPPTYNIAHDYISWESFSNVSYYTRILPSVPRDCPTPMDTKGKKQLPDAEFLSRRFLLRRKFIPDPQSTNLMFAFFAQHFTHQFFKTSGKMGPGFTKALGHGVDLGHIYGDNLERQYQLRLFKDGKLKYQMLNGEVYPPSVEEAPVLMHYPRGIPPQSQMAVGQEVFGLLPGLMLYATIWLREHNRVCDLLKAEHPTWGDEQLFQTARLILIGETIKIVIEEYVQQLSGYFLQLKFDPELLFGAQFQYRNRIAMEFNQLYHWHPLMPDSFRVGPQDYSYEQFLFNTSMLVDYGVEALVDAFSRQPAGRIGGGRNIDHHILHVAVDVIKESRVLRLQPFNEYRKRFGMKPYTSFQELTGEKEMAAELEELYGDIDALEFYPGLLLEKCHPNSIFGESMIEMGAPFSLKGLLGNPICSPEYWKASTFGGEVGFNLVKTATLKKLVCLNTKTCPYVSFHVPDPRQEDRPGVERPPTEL
# [16] = Inhibition of soybean lipoxygenase using arachidonic acid as substrate; set-up: species or system Glycine max; summary of the method: as §2
# HT-29 [17] = assay: Inhibition of TNFalpha-induced NF-kappaB activation expressed in human HT-29 cells coexpressing hrGFP at 400 uM after 24 hrs by propidium iodide staining-based flow cytometric analysis relative to control; type: cell-based; summary of the method: as §1
# HT-29 [18] = assay: Inhibition of NF-kappaB activation expressed in human HT-29 cells assessed as inhibition of TNFalpha-stimulated IL8 release at 400 uM after 24 hrs by flow cytometric analysis relative to control; type: cell-based; summary of the method: as §3
# Salmonella typhimurium [19] = assay: Induction of mutagenesis in Salmonella Typhimurium TA98 assessed as number of revertants at 3.1 to 250 ug/plate in presence of mouse liver S9 fraction; type: toxicity, organism-based; settings: salmonella enterica subsp. enterica serovar typhimurium
# Summary of the method: (§6)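 S. typhimurium TA98, plate incorporation on minimal glucose (Vogel-Bonner) agar. Compounds were in DMSO, dosed in triplicate with a top non-toxic dose of 250 or 350 µg/plate. Runs were without S9 (positive control 4-nitro-o-phenylenediamine, 20 µg/plate) or with 500 µL Aroclor-induced mouse liver S9 (positive control 2-aminofluorene, 10 µg/plate), plus a DMSO control. Revertants were counted manually; mutagenic means ≥2-fold spontaneous revertants at two consecutive doses.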
# Salmonella typhimurium [20] = assay: Induction of mutagenesis in Salmonella Typhimurium TA98 assessed as number of revertants at 3.1 to 250 ug/plate in absence of mouse liver S9 fraction; type: toxicity, organism-based; settings: salmonella enterica subsp. enterica serovar typhimurium; summary of the method: as §6
# HT-29 [21] = assay: Inhibition of TNFalpha-induced NF-kappaB activation expressed in human HT-29 cells coexpressing hrGFP at 200 uM after 24 hrs by propidium iodide staining-based flow cytometric analysis relative to control; type: cell-based; summary of the method: as §1
Structure (SMILES),MNTC at 24 h [2] [µM],IC50 [3] [µM],Activity (HT-29 [4]),inhibition (Glycine max) [%],NF-kappaB activation (% of TNF-alpha control) (HT-29 [6]) [%],inhibition in vivo at 100 µmol/kg (Rattus norvegicus [9]) [%],Activity [11] [nM/min],further results
Cc1c(C(=O)N/N=C/c2ccccc2O)no[n+]1[O-],100,246,Non-toxic,37,–,–,–,NF-kappaB activity (% of TNF-alpha control) (HT-29 [1]): 55%; solubility [5]: Insoluble
O=C(N/N=C/c1ccc2no[n+]([O-])c2c1)c1cccnc1,50,31,Non-toxic,0,66,0,0.64,inhibition (HT-29 [7]): 29%; inhibition in vivo at 100 µmol/kg (Mus musculus [8]): 35%; Activity [10]: 0 nM/min; Activity (Rattus norvegicus [12]): inactive
Cc1c(/C=N/NC(=O)c2cccnc2)no[n+]1[O-] (mixture of isomers),100,> 400,Non-toxic,22,–,–,–,NF-kappaB activity (% of TNF-alpha control) (HT-29 [1]): 112%; inhibition (HT-29 [13]): 105%; solubility [5]: Insoluble
COc1ccc2c(c1)c(CC(=O)O)c(C)n2C(=O)c1ccc(Cl)cc1 [INDOMETHACIN],–,–,–,–,–,61,–,inhibition in vivo at 100 µmol/kg (Mus musculus [14]): 44%; inhibition [15]: 49.7%
O=C(O)c1ccc(/C=N/NC(=O)c2c(-c3ccccc3)no[n+]2[O-])cc1,50,> 300,Non-toxic,53,115,–,0,inhibition (HT-29 [7]): 114%; IC50 [16]: 50 µM
NNC(=O)c1ccc2c(c1)OCO2,50,> 400,Non-toxic,–,118,–,–,–
Cc1[nH]cnc1C(=O)N/N=C/c1no[n+]([O-])c1C,100,> 400,Non-toxic,27,–,–,–,NF-kappaB activity (% of TNF-alpha control) (HT-29 [1]): 126%; inhibition (HT-29 [13]): 103%; solubility [5]: Insoluble
Cc1nc2ccccn2c1C(=O)N/N=C/c1c(-c2ccccc2)no[n+]1[O-],400,56,Non-toxic,0,–,18,0,"NF-kappaB activity (GFP-positive cells), % of TNF-alpha control (HT-29 [17]): 32%; inhibition (HT-29 [18]): 38%; inhibition in vivo at 100 µmol/kg (Mus musculus [8]): 2%; inhibition in vivo at 100 µmol/kg (Mus musculus [14]): 14%; Activity [10]: 0 nM/min"
Cc1nc2ccccn2c1C(=O)NN,50,> 400,Non-toxic,–,111,–,–,–
Cc1c(C(=O)N/N=C/c2ccc(C(=O)O)cc2)no[n+]1[O-],400,> 400,Non-toxic,74,–,16,0.19,"NF-kappaB activity (GFP-positive cells), % of TNF-alpha control (HT-29 [17]): 125%; inhibition (HT-29 [18]): 53%; inhibition in vivo at 100 µmol/kg (Mus musculus [14]): 0%; IC50 [16]: 35 µM; Activity [10]: 1.04 nM/min; Activity (Salmonella typhimurium [19]): Non-toxic; Activity (Salmonella typhimurium [20]): Non-toxic"
Cc1[nH]cnc1C(=O)N/N=C/c1c(-c2ccccc2)no[n+]1[O-],200,> 400,Non-toxic,–,–,–,–,inhibition (HT-29 [21]): 103%
